# Assay results pooled from the literature.
# Target: Myosin light chain kinase (MYLK3, Homo sapiens, UniProt Q32MK0)
# Sequence (Q32MK0 1-819, as in one of the studies): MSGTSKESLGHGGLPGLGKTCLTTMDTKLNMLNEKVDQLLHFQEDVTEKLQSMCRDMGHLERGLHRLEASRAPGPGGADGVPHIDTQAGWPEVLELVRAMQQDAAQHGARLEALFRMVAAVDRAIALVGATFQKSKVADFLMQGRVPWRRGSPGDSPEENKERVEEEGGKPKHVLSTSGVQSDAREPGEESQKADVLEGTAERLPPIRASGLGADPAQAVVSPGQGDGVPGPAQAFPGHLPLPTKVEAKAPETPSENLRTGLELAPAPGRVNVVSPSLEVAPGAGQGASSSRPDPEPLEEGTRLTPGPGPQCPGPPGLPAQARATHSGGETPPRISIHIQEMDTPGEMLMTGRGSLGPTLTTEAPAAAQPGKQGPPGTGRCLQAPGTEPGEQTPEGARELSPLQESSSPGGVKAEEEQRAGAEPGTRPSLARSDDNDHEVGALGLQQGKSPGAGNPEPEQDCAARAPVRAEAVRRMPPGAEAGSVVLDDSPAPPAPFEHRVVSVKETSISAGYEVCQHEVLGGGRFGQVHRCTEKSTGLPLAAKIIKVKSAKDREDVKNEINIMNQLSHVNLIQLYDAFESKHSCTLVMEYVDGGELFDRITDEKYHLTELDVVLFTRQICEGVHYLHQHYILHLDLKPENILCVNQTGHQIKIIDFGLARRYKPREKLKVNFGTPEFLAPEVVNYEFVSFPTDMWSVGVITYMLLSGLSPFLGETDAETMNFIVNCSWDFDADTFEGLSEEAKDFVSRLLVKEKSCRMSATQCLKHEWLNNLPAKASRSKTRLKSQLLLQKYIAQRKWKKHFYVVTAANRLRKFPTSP
assay,setting,remaining binding [%],Compound
binding,1 µM,71,COc1ccnn2ncc(-c3ccnc(N(C)C)n3)c12
"binding, competition with immobilised ligand",1 µM,92,C=CC(=O)N1CCC(C(=O)NCC(=O)N2CCN(c3nc(-c4cnc(N)nc4C(F)F)nc(N4CCOCC4)n3)CC2)CC1
"binding, competition with immobilised ligand",1 µM,91,Nc1ncc2c(n1)-c1c([nH]c3ccc(C#CC4CC4)cc13)CCCC2
"binding, competition with immobilised ligand",1 µM,100,CCN1CCN(Cc2ccc(C(=O)Nc3ccc(C)c(Oc4ccc5c(c4)CC(=O)N5)c3)cc2C(F)(F)F)CC1
"binding, competition with immobilised ligand",1 µM,97,COc1cnc(Nc2cccc(S(N)(=O)=O)c2)nc1N1CCN(c2ccccc2)C(=O)C1
binding,1 µM,91,C[C@@H]1CCN(c2nccc(-c3cnn4ncccc34)n2)C1
"binding, competition with immobilised ligand",1 µM,100,O=C(NCC1CCOCC1)c1n[nH]cc1NC(=O)c1c(F)cccc1F
"cell-free assay, competition with immobilised ligand",0.1 µM,88,CS(=O)(=O)N1CCCC(NC(=O)[C@H](CCC2CCCCC2)NC(=O)c2ccc(CNC(=O)c3cnc4ccccn34)cc2)C1 (some centres unmarked)
binding,1 µM,100,N[C@@H]1CCN(c2nccc(-c3cnn4ncccc34)n2)C1
"binding, competition with immobilised ligand",1 µM,2,O=C(c1ccc(Nc2ncc(Cl)c(-c3cc4ccccc4s3)n2)cc1)N1CCC(N2CCCC2)CC1
"cell-free assay, competition with immobilised ligand",1 µM,100,C[C@H](c1ccc(F)cc1)N(Cc1cccc(C(=O)O)c1)C(=O)c1cnc2ccccc2c1
binding,1 µM,100,CC1CCCN1c1nccc(-c2cnn3ncccc23)n1 (centres unmarked)
"cell-free assay, competition with immobilised ligand",1 µM,97,C[C@@H]1CN(c2cc(-c3nn(C)c4ccc(OC5(C)CC5)cc34)ncn2)C[C@H](C)O1
binding,1 µM,100,CN(CCCC(F)(F)F)c1nccc(-c2cnn3ncccc23)n1
"cell-free assay, competition with immobilised ligand",1 µM,100,CS(=O)(=O)NCC[C@H](NC(=O)c1cncc2c1cnn2-c1ccc(F)cc1)c1ccnc(S(C)(=O)=O)c1
"binding, competition with immobilised ligand",1 µM,7.9,O=C(NCCCN1CCOCC1)c1ccc(Nc2ncc(Cl)c(-c3ccc(Cl)s3)n2)cc1
"cell-free assay, competition with immobilised ligand",1 µM,100,CC(=O)N1CCC(c2ccc(C(=O)NC3=NCCN3)cc2C(F)(F)F)CC1
"binding, competition with immobilised ligand",1 µM,6.7,O=C(c1ccc(Nc2ncc(Cl)c(-c3ccc(Cl)s3)n2)cc1)N1CCC(N2CCCC2)CC1
binding,1 µM,100,c1cnn2ncc(-c3ccnc(N4CCC45COC5)n3)c2c1
"cell-free assay, competition with immobilised ligand",1 µM,76,N#CC1(c2ccccn2)CCN(Cc2cc(C(=O)N3CCCC3)c(=O)n3ccccc23)CC1
